Source: PubChem BioAssay
Jurkat NFkB inh: lowers PMA/ionomycin-induced NF-kB signal in Jurkat cells. PMA/ionomycin-induced NF-kB luciferase reporter, luminescence. inhibition, % at 4 µM. actives 0.53% (n = 330,000); in the data active means inhibition above about 50%
JMJD2C inh: blocks human GASC-1 demethylase activity; Q9H3R0; GST-JMJD2C(1-420) H3K9me3 demethylation, DELFIA europium; inhibition, % at 2.35 µM; actives 0.069% (n = 330,000); AID 2099;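 active means more than half of a compound's replicate wells show inhibition beyond 50%, single wells judged on their own value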;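 further: signal counts dimethyl H3K9 product captured on neutravidin plate; 0% = median of DMSO wells and 100% = 0.3 times that DMSO median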
GalR3 antag: antagonists of human GalR3; AID 651719; HEK293 GalR3-CNG cAMP membrane potential fluorescence; galR3 body fused to GalR1 C-terminus; actives 0.44% (n = 360,000); O60755; inhibition, % at 3 µM;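 active means inhibition above the screen-wide average plus 3 SD, cut at about 13% in these data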;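 further: forskolin and galanin both at EC90 stimulate the cells; cAMP rise reported by CNG channel membrane potential dye signal; 0% = forskolin plus galanin with DMSO and 100% = forskolin alone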
Target sequence (O60755 1-299 limits assumed): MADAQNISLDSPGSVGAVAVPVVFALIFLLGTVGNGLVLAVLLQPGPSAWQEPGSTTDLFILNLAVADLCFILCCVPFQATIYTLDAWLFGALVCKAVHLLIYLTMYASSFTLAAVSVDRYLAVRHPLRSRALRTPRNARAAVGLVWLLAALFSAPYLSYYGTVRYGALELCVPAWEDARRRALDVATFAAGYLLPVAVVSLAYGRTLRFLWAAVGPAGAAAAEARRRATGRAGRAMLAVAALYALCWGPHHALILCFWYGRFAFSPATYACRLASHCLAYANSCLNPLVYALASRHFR
NR2E3 ag-1: activates human NR2E3 receptor; AID 602229; inhibition of corepressor binding, % at 3.98 µM; CHO-S Gal4-NCOR/VP16-NR2E3 two-hybrid, luciferase; actives 0.35% (n = 360,000);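 active means inhibition above the mean of all tested compounds plus 3 SD, cut at about 70% in these data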;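 further: 0% = DMSO with NR2E3 transfected cells and 100% = cells lacking NR2E3 construct; higher means lower luciferase signal from less NR2E3 corepressor binding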
Target sequence (Q9Y5X4 whole entry, looked up, the tested form may be a part): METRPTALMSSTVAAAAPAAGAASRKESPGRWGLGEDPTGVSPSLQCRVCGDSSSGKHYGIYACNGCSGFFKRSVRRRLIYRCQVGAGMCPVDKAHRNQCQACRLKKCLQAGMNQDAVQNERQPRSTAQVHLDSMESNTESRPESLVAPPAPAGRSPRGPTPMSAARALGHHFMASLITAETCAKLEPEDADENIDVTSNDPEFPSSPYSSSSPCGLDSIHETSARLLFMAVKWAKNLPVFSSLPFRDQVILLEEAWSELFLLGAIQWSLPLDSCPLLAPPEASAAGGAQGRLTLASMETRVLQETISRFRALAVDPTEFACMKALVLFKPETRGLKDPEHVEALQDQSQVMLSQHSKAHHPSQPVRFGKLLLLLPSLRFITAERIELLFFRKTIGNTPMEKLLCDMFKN
697 NFkB inh: lowers PMA/ionomycin-induced NF-kB signal in 697 B cells. 697 B-cell NF-kB luciferase reporter, 16 h. inhibition, % at 4 µM. actives 0.33% (n = 330,000). AID 435022; in the data active means inhibition above about 35%
NR2E3 ag-2: activates human photoreceptor nuclear receptor NR2E3; Q9Y5X4; GST-NR2E3/biotin-RetCOR TR-FRET, 1536-well; inhibition of corepressor binding, % at 4.78 µM; actives 0.12% (n = 320,000);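 active means percent inhibition above the cutoff of mean plus 3 SD of all tested compounds, set per screening campaign, cut at about 20% in these data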;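 further: 0% = DMSO wells and 100% = biotin wells as full block of FRET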
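System: GST-NR2E3 and biotin-RetCOR proteins; probe or stimulus: 7 nM biotin-RetCOR; doses: compound at 4.8 µM, single dose; schedule: Compound–protein incubation for 5 h at 4 °C; detection: time-resolved FRET; read-out: percent inhibition; controls: biotin wells as high control, 0.6% DMSO wells as low control; format: 1536-well plates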
Jurkat NFkB conf: inhibitors of the PMA/ionomycin-induced NF-kB reporter in Jurkat cells, retest | AID 435020 | actives 27% (n = 2,700) | Jurkat NF-kB luciferase, 16 h | shares compounds with Jurkat NFkB inh | inhibition, % at 4 µM;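 active means inhibition reaching about 45% at 4 µM in either replicate, limit read from the data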;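 further: plate controls were PMA/ionomycin stimulated DMSO wells for no effect and unstimulated DMSO wells for full effect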
697 NFkB conf: lowers PMA/ionomycin-induced NF-kB signal in 697 B cells; shares compounds with 697 NFkB inh; 697 B-cell NF-kB luciferase, 16 h; inhibition, % at 4 µM; actives 35% (n = 2,000); AID 449746; in the data active means inhibition mostly above about 28%, no sharp cut-off; inactive means mostly below about 22%
NR2E3 ag confirm: confirmation of human NR2E3 agonists | shares compounds with NR2E3 ag-1 | CHO-S mammalian two-hybrid NR2E3-NCOR, luciferase luminescence | inhibition, % at 3.98 µM | actives 51% (n = 2,300) | AID 624378;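 active means average inhibition above a cutoff equal to the mean inhibition of all tested compounds plus one SD, cut at about 70% in these data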;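 further: 0% = DMSO in NR2E3 cells and 100% = DMSO in cells lacking NR2E3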
GAL4-VP16 luc: counter-screen for NR2E3 agonists: GAL4-VP16 reporter inhibitors | shares compounds with NR2E3 ag-1 | CHO-S GAL4-VP16 luciferase reporter, luminescence | inhibition, % at 3.98 µM | actives 29% (n = 2,300);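 active means mean inhibition above a cutoff equal to the average over all tested compounds plus one standard deviation, cut at about 70% in these data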;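 further: luciferase from a UAS reporter driven by GAL4-VP16 transactivation; 0% = DMSO with VP16-transfected cells and 100% = DMSO with cells lacking VP16; higher means less reporter light so more repression of VP16 activity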
GalR3 conf: GalR3 (human) antagonism, confirmation. actives 59% (n = 1,600). inhibition, % at 3 µM. HEK293 GalR3 CNG cAMP biosensor, membrane potential fluorescence; galR3 fused to GalR1 carboxy tail; challenged with forskolin and galanin at EC90. shares compounds with GalR3 antag. AID 652245;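 active means inhibition above the primary screen's cutoff, the mean inhibition of all screened compounds plus 3 SD, cut at about 13% in these data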;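 further: 0% = forskolin plus galanin and 100% = forskolin alone with DMSO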
CNG parental: parental cell agonism counter-screen for GalR3 antagonists | shares compounds with GalR3 antag | HEK293-CNG parental cells, cAMP membrane potential fluorescence; normalised: DMSO wells 0%, forskolin wells 100% | activation, % at 3 µM | actives 10% (n = 1,600) | AID 652268; in the data active means activation above about 1.3%
Starred values were filed as active, the others as inactive; i = inactive; x = no result shown. Shown are actives, neighbours in structure and some others; about 1.5% of the full set was active somewhere.

SMILES	Jurkat NFkB inh	JMJD2C inh	GalR3 antag	NR2E3 ag-1	697 NFkB inh	NR2E3 ag-2	697 NFkB conf	others
Cc1[nH]c2ccc(OC(F)(F)F)cc2c1CCNCc1cccc([N+](=O)[O-])c1	20.0	38.7	-13.1	1.1	-8.2	3.2	x
COc1cc2nc(CN3CC=C(c4ccccc4)CC3)[nH]c(=O)c2cc1OC	58.6*	8.2	-8.8	90.2*	26.2	0.2	x	Jurkat NFkB conf=51.7*;NR2E3 ag confirm=99.3*;GAL4-VP16 luc=42.1
CN1CC[C@@H]2CN[C@H](c3ccccc3Br)C[C@@H]21	x	x	-3.0	x	x	x	x
CC[n+]1c(/C=C/C=C/c2ccc(N(C)C)cc2)sc2ccccc21	69.6*	1.2	19.4*	34.4	-35.1	-58.0	x	Jurkat NFkB conf=20.2;GalR3 conf=74.4*;CNG parental=3.5*
CC(=O)OC1CC[C@]2(C#N)[C@H]3CC[C@]4(C)[C@H](C5C=CC(=O)O5)CCC4(O)C3CCC2(O)C1 (some centres undefined)	9.6	8.6	26.3*	-10.4	i	0.5	-246.3	GalR3 conf=21.6*;CNG parental=1.8*
COC(=O)C1=C(c2ccc(OCc3ccccc3)c(F)c2)C[C@@H]2CC[C@H]1N2C	x	x	-6.8	19.2	x	x	x
[N-]=[N+]=NCCN1CCC(O)CCC1=O (centres undefined)	1.4	0.2	-4.2	-11.6	6.8	1.0	x
CC(=O)c1cn(Cc2ccccc2C#N)c2ccccc12	52.2*	12.4	90.3*	74.7*	47.2*	1.6	29.8*	Jurkat NFkB conf=54.8*;NR2E3 ag confirm=87.9*;GAL4-VP16 luc=85.4*;GalR3 conf=102.6*;CNG parental=0.5
Cc1cc(C)cc(N2C(=O)NC(=O)/C(=C\c3cccn3-c3ccccc3)C2=O)c1	10.2	-2.5	0.1	-1.0	53.3*	2.8	61.5*
COc1cc(C)c(CN2CC=C(c3ccc(F)cc3)CC2)cc1C	-15.5	6.9	-10.0	-19.4	-21.9	3.3	x
O=C(N1CCCCCC1)N1CC1	x	x	-2.6	-14.1	x	x	x
CC(C)C(CN1CCC(C)(c2cccc(O)c2)[C@@H](C)C1)NC(=O)C1Cc2ccc(O)cc2CN1 (some centres undefined)	x	x	0.0	x	x	x	x
C[C@@H]1CN([C@H](C)CO)C(=O)CCCn2nncc2CO[C@@H]1CN(C)C(=O)Oc1ccc2ccccc2c1	x	x	-3.6	-6.4	x	x	x
Nc1ccccc1C(=O)OCCc1ccccc1	-177.6	-5.1	-0.8	-165.6	-262.6	7.2	-249.5	Jurkat NFkB conf=-103.7
Cc1nc2c(-c3ccccc3)c(C)nn2c(C)c1CCC(=O)N1CCC2(CC1)OCCO2	0.3	-2.8	-5.5	8.5	-13.9	-1.5	x
COc1cc2c(cc1OC)[C@H]1C(=O)c3ccc4c(c3O[C@H]1CO2)C[C@@H](C(C)(C)O)O4	3.5	2.2	-8.7	30.6	-17.2	x	x
CCN1/C(=C\C=C\C2=[N+](CC)c3ccccc3C2(C)C)C(C)(C)c2ccccc21	99.8*	-13.2	x	103.8*	-36.6	6.6	x	Jurkat NFkB conf=79.9*
C=C(C=O)CC1CC(O)[C@]2(C)OC3CC4OC5C[C@]6(C)O[C@]7(C)CCC8OC9C[C@]%10(C)OC%11C(C)=CC(=O)OC%11CC%10OC9C[C@@H](C)C8OC7CC6O[C@]5(C)CC5OC5C4OC3CC2O1 (some centres undefined)	96.3*	-1.9	x	3.8	-390.0	1.9	38.3*	Jurkat NFkB conf=96.2*
CC1=CC2/C=C(\C)CCC(O)C(O)/C=C/C(=O)C23C(=O)NC(CC(C)C)C3C1C (centres undefined)	78.5*	15.1	x	0.5	37.7*	1.7	-3.3	Jurkat NFkB conf=19.4
CC(=O)OC(C)(C)/C=C/C(=O)[C@](C)(O)[C@H]1[C@H](O)C[C@@]2(C)[C@@H]3CC=C4[C@H](C[C@H](O)C(=O)C4(C)C)[C@]3(C)C(=O)C[C@]12C	x	x	x	43.3	x	x	x
N=c1c2c(n(Cc3ccc(Cl)cc3Cl)c3c1CCC3)CCCC2	29.7	6.0	x	-11.2	67.6*	-0.7	32.9*
CCOc1cccc(CNCCc2c(C)[nH]c3ccc(OC(F)(F)F)cc23)c1O	66.4*	-9.6	72.5*	97.5*	-24.5	2.3	x	Jurkat NFkB conf=24.9;NR2E3 ag confirm=89.7*;GAL4-VP16 luc=70.5;GalR3 conf=95.6*;CNG parental=-0.4
CN(C)c1ccc(C(=O)N/N=C/C23CC[C@@H](O)CC2(O)CC[C@@H]2[C@@H]3CCC3(C)C(C4=CC(=O)OC4)CCC23O)cc1 (some centres undefined)	-11.1	-9.3	42.5*	12.3	i	2.5	-314.0	GalR3 conf=37.8*;CNG parental=1.4*
O=P1(c2ccccc2)Nc2ccccc2N1c1ccccc1 (centres undefined)	x	x	-4.3	-19.5	x	x	x
CCC12CCN(CC3(O)CC3)C(Cc3ccc(O)cc31)C2(C)C (centres undefined)	x	x	-3.7	x	x	x	x
SMILES	Jurkat NFkB inh	JMJD2C inh	GalR3 antag	NR2E3 ag-1	697 NFkB inh	NR2E3 ag-2	697 NFkB conf	others
COc1cc2c(cc1OC)[C@@H]1C(=O)c3ccc4c(c3O[C@@H]1CO2)C[C@H](C(C)C)O4	74.5*	-17.7	97.5*	96.0*	71.5*	0.2	80.9*	Jurkat NFkB conf=77.8*;NR2E3 ag confirm=99.8*;GAL4-VP16 luc=92.7*;GalR3 conf=115.5*;CNG parental=0.1
Cc1cc(N=Nc2ccccc2C)ccc1N	-72.3	-3.2	-4.5	x	-329.7	-1.3	-112.8
CN(C)P(=O)(C(Cl)=C(N1CCCCC1)N1CCCCC1)N(C)C	-17.4	-2.1	-3.3	-7.1	40.7*	-1.9	23.4
C[C@@H]1O[C@@H](O[C@@H]2C=C3CCC4C(CC[C@]5(C)[C@@H](c6ccc(=O)oc6)CC[C@]45O)[C@@]3(C)CC2)[C@H](O)[C@H](O)[C@H]1O (some centres undefined)	99.8*	x	16.1*	-43.4	102.2*	2.5	98.6*	Jurkat NFkB conf=97.0*
Cc1nc2cc(-c3cccc(F)c3)nn2c(C)c1CCC(=O)N1CCC2(CC1)OCCO2	17.9	1.5	-2.3	6.4	36.0*	1.2	35.7*
N#CC1c2ccccc2-n2nncc2CN1S(=O)(=O)c1cc(Cl)cc(Cl)c1 (centres undefined)	x	x	-6.9	-23.5	x	x	x
C=C(CO)CC1CC(O)[C@]2(C)OC3CC4OC5C[C@]6(C)O[C@]7(C)CCC8OC9C[C@]%10(C)OC%11C(C)=CC(=O)OC%11CC%10OC9C[C@@H](C)C8OC7CC6O[C@]5(C)C/C=C\C4OC3CC2O1 (some centres undefined)	23.2	-5.5	-3.2	-13.4	18.6	-1.3	x
O=C(NCCN1CCC2(CC1)C(=O)NCN2c1ccccc1)C(c1ccccc1)c1ccccc1	x	x	-7.2	x	x	x	x
